Legend:
[1] = biological target: Furin (Homo sapiens, UniProt P09958); experiment: Inhibitory activity against furin
[2] = biological target: Serine protease 1 (Homo sapiens, UniProt P07477); experiment: Inhibitory activity against trypsin
Procedure, shortened: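 Trypsin was tested in the furin buffer: 100 mM HEPES pH 7.5, 0.5% Triton X-100, 1 mM CaCl2, 1 mM 2-mercaptoethanol.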

[3] = biological target: Subtilisin Carlsberg (Bacillus licheniformis) (UniProt P00780); experiment: Inhibitory activity against subtilism Carlsberg; No inhibition
Sequence of Subtilisin Carlsberg (Bacillus licheniformis) (P00780 whole entry, looked up): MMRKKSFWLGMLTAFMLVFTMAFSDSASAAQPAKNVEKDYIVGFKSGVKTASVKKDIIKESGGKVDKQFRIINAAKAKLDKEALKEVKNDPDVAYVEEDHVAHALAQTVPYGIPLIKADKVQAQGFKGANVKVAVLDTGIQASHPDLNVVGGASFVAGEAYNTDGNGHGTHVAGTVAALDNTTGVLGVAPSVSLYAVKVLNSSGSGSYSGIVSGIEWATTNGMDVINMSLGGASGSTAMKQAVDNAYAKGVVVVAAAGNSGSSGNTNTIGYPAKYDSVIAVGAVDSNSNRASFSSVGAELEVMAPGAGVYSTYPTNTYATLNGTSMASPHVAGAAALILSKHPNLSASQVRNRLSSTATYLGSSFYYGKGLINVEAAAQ

Sequence of Furin (P09958 whole entry): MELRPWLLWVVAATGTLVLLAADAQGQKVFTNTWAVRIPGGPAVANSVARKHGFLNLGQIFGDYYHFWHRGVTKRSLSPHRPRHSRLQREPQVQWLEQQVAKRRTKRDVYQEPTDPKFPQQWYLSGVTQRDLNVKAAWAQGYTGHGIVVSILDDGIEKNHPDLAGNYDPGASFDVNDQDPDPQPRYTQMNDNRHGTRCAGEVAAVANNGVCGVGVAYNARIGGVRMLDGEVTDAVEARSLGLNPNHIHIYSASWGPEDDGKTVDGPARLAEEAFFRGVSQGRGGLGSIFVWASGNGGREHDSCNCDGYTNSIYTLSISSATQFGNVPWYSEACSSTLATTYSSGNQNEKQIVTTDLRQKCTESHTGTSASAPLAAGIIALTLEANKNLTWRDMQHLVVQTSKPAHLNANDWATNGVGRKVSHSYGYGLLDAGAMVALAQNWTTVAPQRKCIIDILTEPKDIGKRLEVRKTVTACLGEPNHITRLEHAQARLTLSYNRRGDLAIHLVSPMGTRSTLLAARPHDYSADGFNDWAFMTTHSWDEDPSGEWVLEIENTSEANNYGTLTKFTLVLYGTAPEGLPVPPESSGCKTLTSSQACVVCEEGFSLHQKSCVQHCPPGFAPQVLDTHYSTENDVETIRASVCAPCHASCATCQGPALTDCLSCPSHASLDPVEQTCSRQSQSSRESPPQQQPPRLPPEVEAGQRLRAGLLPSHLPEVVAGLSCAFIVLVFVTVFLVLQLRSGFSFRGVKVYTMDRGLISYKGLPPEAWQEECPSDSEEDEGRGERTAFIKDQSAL
Sequence of Serine protease 1 (P07477 whole entry): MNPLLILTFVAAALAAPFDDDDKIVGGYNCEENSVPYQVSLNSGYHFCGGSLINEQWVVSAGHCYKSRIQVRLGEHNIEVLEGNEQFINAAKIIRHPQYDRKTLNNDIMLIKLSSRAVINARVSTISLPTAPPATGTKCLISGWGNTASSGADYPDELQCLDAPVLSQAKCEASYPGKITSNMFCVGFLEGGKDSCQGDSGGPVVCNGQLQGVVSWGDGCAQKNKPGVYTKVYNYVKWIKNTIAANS

| Ki [1] | Ki [2] | Ki [3] | Structure (SMILES) |
| --- | --- | --- | --- |
| 3.4 nM | – | – | CCCCCCCCCCN[C@@H](CCCN=C(N)N)C(=O)N[C@H](C(=O)N[C@@H](CCCCN)C(=O)N[C@@H](CCCN=C(N)N)C(=O)CN[C@@H](C)C(=O)N[C@H](C(=O)NCC(N)=O)C(C)C)C(C)C |
| 26 nM | – | – | CCCCCCCCCCN[C@@H](CCCN=C(N)N)C(=O)N[C@H](C(=O)N[C@@H](CCCCN)C(=O)N[C@H](CCCN=C(N)N)C(=O)CN[C@@H](C)C(=O)N[C@H](C(=O)NCC(N)=O)C(C)C)C(C)C |
| 240 nM | – | – | CCCCCCCCCCN[C@@H](CCCN=C(N)N)C(=O)N[C@H](C(=O)N[C@@H](CCCCN)C(=O)N[C@@H](CCCN=C(N)N)C(=O)CCC(=O)OC)C(C)C |

Further lines, the compound ahead of its results:

| Structure (SMILES) | Ki [1] | Ki [2] | Ki [3] |
| --- | --- | --- | --- |
| CCCCCCCCCCN[C@@H](CCCN=C(N)N)C(=O)N[C@H](C(=O)N[C@@H](CCCCN)C(=O)N[C@@H](CCCN=C(N)N)C(=O)CCC(=O)N[C@@H](C(=O)NCC(=O)N[C@H](CC(C)C)C(=O)OC)C(C)C)C(C)C | 330 nM | 20900 nM | Not Active |
| CCCCCCCCCCN[C@@H](CCCNC(=N)N)C(=O)N[C@H](C(=O)N[C@@H](CCCCN)C(=O)N[C@@H](CCCNC(=N)N)C(=O)CN[C@@H](C)C(=O)N[C@H](C(=O)NCC(=O)OC)C(C)C)C(C)C | – | 1900 nM | – |
| COC(=O)[C@@H](CC(C)C)NC(=O)CNC(=O)[C@H](NC(=O)CCC(=O)[C@H](CCCN=C(N)N)NC(=O)[C@H](CCCCN)NC(=O)[C@@H](NC(=O)[C@H](CCCN=C(N)N)NC(C)=O)C(C)C)C(C)C | 350 nM | – | – |

— ChEMBL document CHEMBL1128743, “Synthesis of tight binding inhibitors and their action on the proprotein-processing enzyme furin” (J Med Chem, 1995)
